Test results from ChEMBL document CHEMBL3098105, “7,7'-Diazaindirubin--a small molecule inhibitor of casein kinase 2 in vitro and in cells” (Bioorg Med Chem, 2014).

How the values were obtained:
[1] = biological target: Tyrosine-protein kinase JAK2 (Homo sapiens) (UniProt O60674); test: Inhibition of human JAK2 assessed as residual activity at 1 uM relative to control
[2] = tested on: MCF7; test: Cell cycle arrest in human MCF7 cells assessed as accumulation at sub-G1 phase at 0.25 uM after 24 hrs using propidium iodide staining by FACS analysis (reference value: 0.17%); assay type: functional
[3] = biological target: Insulin-like growth factor 1 receptor (Homo sapiens) (UniProt P08069); test: Inhibition of human IGF-1R assessed as residual activity at 1 uM relative to control
[4] = biological target: Ephrin type-B receptor 4 (Homo sapiens) (UniProt P54760); test: Inhibition of human EphB4 assessed as residual activity at 1 uM relative to control
[5] = biological target: Tyrosine-protein kinase BTK (Homo sapiens) (UniProt Q06187); test: Inhibition of human BTK assessed as residual activity at 1 uM relative to control
Sequence of Tyrosine-protein kinase BTK (Homo sapiens) (Q06187 whole entry): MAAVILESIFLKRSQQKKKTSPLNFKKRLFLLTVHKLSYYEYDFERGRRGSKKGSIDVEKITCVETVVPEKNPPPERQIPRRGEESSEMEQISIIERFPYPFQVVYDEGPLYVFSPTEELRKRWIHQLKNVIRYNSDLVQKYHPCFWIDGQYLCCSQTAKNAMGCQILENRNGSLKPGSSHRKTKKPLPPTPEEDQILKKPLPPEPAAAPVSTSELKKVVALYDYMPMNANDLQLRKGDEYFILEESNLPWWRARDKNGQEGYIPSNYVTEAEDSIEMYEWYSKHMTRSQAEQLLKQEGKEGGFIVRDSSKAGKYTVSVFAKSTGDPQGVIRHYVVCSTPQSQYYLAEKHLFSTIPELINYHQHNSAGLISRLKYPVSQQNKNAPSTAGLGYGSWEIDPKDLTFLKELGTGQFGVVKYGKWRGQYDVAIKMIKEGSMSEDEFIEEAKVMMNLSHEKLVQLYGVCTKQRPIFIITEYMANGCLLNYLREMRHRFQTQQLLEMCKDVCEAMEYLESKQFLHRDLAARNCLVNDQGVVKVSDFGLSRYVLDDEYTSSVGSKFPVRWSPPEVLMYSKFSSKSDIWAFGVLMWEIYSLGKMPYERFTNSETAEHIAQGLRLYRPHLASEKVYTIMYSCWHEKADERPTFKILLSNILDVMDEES

[6] = biological target: Serine/threonine-protein kinase Sgk1 (Homo sapiens) (UniProt O00141); test: Inhibition of human SGK assessed as residual activity at 1 uM relative to control
[7] = tested on: SK-MEL-2; test: Antiproliferative activity against human SK-MEL-2 cells after 3 days by sulforhodamine B assay; assay type: functional; details: SK-MEL-2, 72 h
How it was run: (§1)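 Tested in the NCI 60 cell line panel. GI50 is the concentration giving 50% inhibition of cell growth, and values are the mean of two series of tests.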

[8] = biological target: Serine/threonine-protein kinase Chk2 (Homo sapiens) (UniProt O96017); test: Inhibition of human CHK2 assessed as residual activity at 1 uM relative to control
Sequence of Serine/threonine-protein kinase Chk2 (Homo sapiens) (O96017 whole entry): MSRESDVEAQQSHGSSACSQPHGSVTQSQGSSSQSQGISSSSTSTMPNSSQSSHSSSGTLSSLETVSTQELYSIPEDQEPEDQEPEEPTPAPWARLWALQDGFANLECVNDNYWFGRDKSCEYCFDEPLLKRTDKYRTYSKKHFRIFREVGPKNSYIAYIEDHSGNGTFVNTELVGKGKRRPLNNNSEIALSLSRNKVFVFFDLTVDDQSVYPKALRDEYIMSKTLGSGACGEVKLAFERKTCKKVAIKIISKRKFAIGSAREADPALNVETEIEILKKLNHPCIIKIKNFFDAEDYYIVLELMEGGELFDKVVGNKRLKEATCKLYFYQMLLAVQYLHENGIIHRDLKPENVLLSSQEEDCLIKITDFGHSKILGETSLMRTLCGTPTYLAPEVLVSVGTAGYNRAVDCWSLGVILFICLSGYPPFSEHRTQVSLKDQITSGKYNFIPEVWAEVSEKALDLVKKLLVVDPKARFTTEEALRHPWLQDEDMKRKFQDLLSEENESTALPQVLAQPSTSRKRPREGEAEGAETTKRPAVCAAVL

[9] = tested on: MDA-MB-468; test: Antiproliferative activity against human MDA-MB-468 cells after 3 days by sulforhodamine B assay; assay type: functional; details: MDA-MB-468, 72 h; how it was run: as §1
[10] = biological target: Serine/threonine-protein kinase 33 (Homo sapiens) (UniProt Q9BYT3); test: Inhibition of human STK33 assessed as residual activity at 1 uM relative to control
[11] = biological target: Serine/threonine-protein kinase D2 (Homo sapiens) (UniProt Q9BZL6); test: Inhibition of human PKD2 assessed as residual activity at 1 uM relative to control
[12] = species: Homo sapiens; test: Inhibition of S6K (unknown origin) assessed as residual activity at 10 uM relative to control
[13] = tested on: 786-0; test: Antiproliferative activity against human 786-0 cells after 3 days by sulforhodamine B assay; assay type: functional; details: 786-0, 72 h; how it was run: as §1
[14] = tested on: MOLT-4; test: Antiproliferative activity against human MOLT4 cells after 3 days by sulforhodamine B assay; assay type: functional; details: MOLT-4, 72 h; how it was run: as §1
[15] = biological target: cGMP-dependent protein kinase 1 (Homo sapiens) (UniProt Q13976); test: Inhibition of human PKG1beta assessed as residual activity at 1 uM relative to control
[16] = biological target: Interleukin-1 receptor-associated kinase 1 (Homo sapiens) (UniProt P51617); test: Inhibition of human IRAK1 assessed as residual activity at 1 uM relative to control
[17] = Antiproliferative activity against human RXF393 cells after 3 days by sulforhodamine B assay; assay type: functional; details: RXF 393, 72 h; how it was run: as §1
[18] = biological target: Ephrin type-A receptor 4 (Homo sapiens) (UniProt P54764); test: Inhibition of human EphA4 assessed as residual activity at 1 uM relative to control
[19] = biological target: Cyclin-dependent kinase 4/cyclin D1 (Homo sapiens) (UniProt P11802+P24385); test: Inhibition of CDK4/CycD1 (unknown origin) assessed as residual activity at 1 uM relative to control; assay type: protein-complex assay
[20] = biological target: Receptor-type tyrosine-protein kinase FLT3 (Homo sapiens) (UniProt P36888); test: Inhibition of human Flt3 assessed as residual activity at 1 uM relative to control
[21] = biological target: Serine/threonine-protein kinase TAO1 (Homo sapiens) (UniProt Q7L7X3); test: Inhibition of human TAO1 assessed as residual activity at 1 uM relative to control
[22] = biological target: Serine/threonine-protein kinase ULK2 (Homo sapiens) (UniProt Q8IYT8); test: Inhibition of human ULK2 assessed as residual activity at 1 uM relative to control
[23] = biological target: Calcium/calmodulin-dependent protein kinase type 1D (Homo sapiens) (UniProt Q8IU85); test: Inhibition of human CaMK1delta assessed as residual activity at 1 uM relative to control
[24] = biological target: Fibroblast growth factor receptor 1 (Homo sapiens) (UniProt P11362); test: Inhibition of FGF-R1 (unknown origin) assessed as residual activity at 10 uM relative to control
[25] = biological target: Calcium/calmodulin-dependent protein kinase type IV (Homo sapiens) (UniProt Q16566); test: Inhibition of human CaMK4 assessed as residual activity at 1 uM relative to control
[26] = biological target: Angiopoietin-1 receptor (Homo sapiens) (UniProt Q02763); test: Inhibition of human Tie2 assessed as residual activity at 1 uM relative to control
Sequence of Angiopoietin-1 receptor (Homo sapiens) (Q02763 whole entry): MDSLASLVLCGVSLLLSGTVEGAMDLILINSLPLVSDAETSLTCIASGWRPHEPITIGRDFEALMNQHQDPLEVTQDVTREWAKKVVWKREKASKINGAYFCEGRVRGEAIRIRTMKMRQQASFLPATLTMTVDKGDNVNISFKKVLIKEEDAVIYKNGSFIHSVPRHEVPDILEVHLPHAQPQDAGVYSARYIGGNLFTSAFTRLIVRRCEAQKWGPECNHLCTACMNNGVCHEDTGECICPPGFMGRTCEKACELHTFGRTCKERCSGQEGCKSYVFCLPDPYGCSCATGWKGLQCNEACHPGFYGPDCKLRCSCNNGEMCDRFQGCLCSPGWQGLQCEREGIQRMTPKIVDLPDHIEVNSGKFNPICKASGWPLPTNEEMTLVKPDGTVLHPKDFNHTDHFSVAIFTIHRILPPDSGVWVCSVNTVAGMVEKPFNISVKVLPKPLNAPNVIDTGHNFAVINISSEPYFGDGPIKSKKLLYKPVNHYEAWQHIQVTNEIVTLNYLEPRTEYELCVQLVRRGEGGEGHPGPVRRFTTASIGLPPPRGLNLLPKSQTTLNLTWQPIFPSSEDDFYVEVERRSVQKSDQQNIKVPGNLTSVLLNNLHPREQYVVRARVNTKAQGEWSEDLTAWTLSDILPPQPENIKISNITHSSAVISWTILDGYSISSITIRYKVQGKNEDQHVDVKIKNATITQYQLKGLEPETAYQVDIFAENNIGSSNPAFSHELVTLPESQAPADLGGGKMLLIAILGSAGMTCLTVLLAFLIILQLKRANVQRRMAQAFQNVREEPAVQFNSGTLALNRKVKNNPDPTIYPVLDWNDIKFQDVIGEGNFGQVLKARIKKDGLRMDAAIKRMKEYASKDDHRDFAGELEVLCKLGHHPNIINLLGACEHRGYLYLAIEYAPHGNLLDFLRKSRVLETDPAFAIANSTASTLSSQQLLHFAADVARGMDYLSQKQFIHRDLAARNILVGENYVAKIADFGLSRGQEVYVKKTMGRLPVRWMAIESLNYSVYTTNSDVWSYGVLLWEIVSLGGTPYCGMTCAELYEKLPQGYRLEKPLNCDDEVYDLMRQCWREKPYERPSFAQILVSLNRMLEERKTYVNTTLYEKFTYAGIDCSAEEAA

[27] = biological target: T1, Cyclin-dependent kinase 2/cyclin E1 (Homo sapiens) (UniProt P24864+P24941); test: Inhibition of human CDK2/cyclinE assessed as residual activity at 1 uM relative to control; assay type: protein-complex assay
[28] = biological target: RAF proto-oncogene serine/threonine-protein kinase (Homo sapiens) (UniProt P04049); test: Inhibition of RAF1 (unknown origin) assessed as residual activity at 10 uM relative to control
[29] = Antiproliferative activity against human SF539 cells after 3 days by sulforhodamine B assay; assay type: functional; details: SF-539, 72 h; how it was run: as §1
[30] = biological target: T1, Cyclin-dependent kinase 2/cyclin E1 (Homo sapiens); test: Inhibition of CDK2/CycE (unknown origin) assessed as residual activity at 10 uM relative to control; assay type: protein-complex assay
[31] = biological target: Serine/threonine-protein kinase BRSK2 (Homo sapiens) (UniProt Q8IWQ3); test: Inhibition of human BrSK2 assessed as residual activity at 1 uM relative to control
Sequence of Serine/threonine-protein kinase BRSK2 (Homo sapiens) (Q8IWQ3 whole entry): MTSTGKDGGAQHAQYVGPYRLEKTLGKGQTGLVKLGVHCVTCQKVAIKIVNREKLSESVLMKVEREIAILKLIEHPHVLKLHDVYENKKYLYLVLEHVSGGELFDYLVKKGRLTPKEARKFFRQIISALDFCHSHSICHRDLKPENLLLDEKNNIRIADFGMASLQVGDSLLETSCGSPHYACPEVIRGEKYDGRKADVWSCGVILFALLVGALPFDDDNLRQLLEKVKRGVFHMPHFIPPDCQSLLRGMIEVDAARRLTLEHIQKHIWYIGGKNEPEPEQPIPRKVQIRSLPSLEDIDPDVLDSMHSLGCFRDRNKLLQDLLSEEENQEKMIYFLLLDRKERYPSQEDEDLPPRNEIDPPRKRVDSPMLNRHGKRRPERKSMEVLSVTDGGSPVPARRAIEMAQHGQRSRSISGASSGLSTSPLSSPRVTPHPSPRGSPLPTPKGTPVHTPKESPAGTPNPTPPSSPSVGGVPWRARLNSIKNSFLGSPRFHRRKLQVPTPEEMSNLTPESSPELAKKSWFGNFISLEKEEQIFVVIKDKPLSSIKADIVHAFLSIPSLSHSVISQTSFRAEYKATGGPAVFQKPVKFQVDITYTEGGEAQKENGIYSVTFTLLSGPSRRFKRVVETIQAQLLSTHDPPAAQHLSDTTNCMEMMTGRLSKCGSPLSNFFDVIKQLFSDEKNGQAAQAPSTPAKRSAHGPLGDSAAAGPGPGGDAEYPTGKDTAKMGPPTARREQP

[32] = biological target: Dual specificity mitogen-activated protein kinase kinase 4 (Mus musculus) (UniProt P47809); test: Inhibition of mouse MKK4 assessed as residual activity at 1 uM relative to control
[33] = biological target: Inhibitor of nuclear factor kappa-B kinase subunit beta (Homo sapiens) (UniProt O14920); test: Inhibition of human IKKbeta assessed as residual activity at 1 uM relative to control
[34] = biological target: Ephrin type-A receptor 3 (Homo sapiens) (UniProt P29320); test: Inhibition of human EphA3 assessed as residual activity at 1 uM relative to control
[35] = tested on: A549; test: Antiproliferative activity against human A549 cells after 3 days by sulforhodamine B assay; assay type: functional; details: A549, 72 h; how it was run: as §1
[36] = biological target: Serine/threonine-protein kinase tousled-like 2 (Homo sapiens) (UniProt Q86UE8); test: Inhibition of human TLK2 assessed as residual activity at 1 uM relative to control
Sequence of Serine/threonine-protein kinase tousled-like 2 (Homo sapiens) (Q86UE8 whole entry, looked up): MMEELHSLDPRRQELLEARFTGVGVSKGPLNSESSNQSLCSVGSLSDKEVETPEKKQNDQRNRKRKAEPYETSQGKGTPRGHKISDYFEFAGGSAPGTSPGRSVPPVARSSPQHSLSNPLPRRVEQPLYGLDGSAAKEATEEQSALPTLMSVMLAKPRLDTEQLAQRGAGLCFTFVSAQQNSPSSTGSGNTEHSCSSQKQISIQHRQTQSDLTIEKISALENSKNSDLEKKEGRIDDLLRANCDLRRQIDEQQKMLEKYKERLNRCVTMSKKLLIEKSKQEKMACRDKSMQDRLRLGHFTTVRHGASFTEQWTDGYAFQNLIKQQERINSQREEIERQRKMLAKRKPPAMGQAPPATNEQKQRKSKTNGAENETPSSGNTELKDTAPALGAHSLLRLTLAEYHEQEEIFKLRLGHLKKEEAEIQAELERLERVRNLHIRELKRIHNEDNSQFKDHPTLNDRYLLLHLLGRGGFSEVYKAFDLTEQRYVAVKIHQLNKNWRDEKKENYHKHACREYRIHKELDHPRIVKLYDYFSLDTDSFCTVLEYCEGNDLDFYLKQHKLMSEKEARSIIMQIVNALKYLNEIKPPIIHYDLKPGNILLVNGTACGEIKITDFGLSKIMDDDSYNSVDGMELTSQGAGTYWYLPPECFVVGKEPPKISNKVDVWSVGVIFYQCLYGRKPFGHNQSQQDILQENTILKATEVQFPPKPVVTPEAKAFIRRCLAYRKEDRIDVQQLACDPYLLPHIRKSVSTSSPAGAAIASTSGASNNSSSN

[37] = biological target: Serine/threonine-protein kinase Sgk2 (Homo sapiens) (UniProt Q9HBY8); test: Inhibition of human SGK2 assessed as residual activity at 1 uM relative to control
Sequence of Serine/threonine-protein kinase Sgk2 (Homo sapiens) (Q9HBY8 whole entry): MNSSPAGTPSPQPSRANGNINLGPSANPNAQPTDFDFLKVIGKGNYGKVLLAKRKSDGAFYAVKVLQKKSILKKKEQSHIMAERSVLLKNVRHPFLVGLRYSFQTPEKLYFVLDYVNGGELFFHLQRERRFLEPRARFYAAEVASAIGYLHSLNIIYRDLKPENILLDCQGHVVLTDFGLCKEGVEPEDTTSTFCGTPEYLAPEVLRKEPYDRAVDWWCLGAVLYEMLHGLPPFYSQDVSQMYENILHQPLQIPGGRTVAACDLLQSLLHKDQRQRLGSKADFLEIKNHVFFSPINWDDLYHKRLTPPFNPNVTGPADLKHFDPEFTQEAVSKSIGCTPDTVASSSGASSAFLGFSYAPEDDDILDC

[38] = biological target: Rhodopsin kinase GRK7 (Homo sapiens) (UniProt Q8WTQ7); test: Inhibition of human GRK7 assessed as residual activity at 1 uM relative to control
[39] = biological target: Serine/threonine-protein kinase PAK 4 (Homo sapiens) (UniProt O96013); test: Inhibition of human PAK4 assessed as residual activity at 1 uM relative to control
Sequence of Serine/threonine-protein kinase PAK 4 (Homo sapiens) (O96013 whole entry, looked up): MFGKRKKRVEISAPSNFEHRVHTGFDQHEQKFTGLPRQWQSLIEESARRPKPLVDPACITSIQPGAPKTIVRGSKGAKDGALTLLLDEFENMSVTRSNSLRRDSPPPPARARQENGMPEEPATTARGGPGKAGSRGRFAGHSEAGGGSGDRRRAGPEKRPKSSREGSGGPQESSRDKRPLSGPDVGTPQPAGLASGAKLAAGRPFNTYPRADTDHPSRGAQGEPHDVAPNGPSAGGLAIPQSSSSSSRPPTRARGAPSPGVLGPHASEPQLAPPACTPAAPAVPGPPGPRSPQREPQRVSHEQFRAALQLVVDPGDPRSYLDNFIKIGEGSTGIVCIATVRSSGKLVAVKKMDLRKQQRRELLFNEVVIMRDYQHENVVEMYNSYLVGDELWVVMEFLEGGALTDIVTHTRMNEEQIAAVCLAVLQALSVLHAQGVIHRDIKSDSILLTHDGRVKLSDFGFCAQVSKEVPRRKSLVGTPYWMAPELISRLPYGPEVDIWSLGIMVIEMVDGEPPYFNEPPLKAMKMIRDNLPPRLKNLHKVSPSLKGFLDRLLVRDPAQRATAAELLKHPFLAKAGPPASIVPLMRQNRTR

Activity [1]: 91%
Activity [3]: 112%
Activity [4]: 116%
Activity [5]: 140%
Activity [6]: 88%
GI50 [7]: 1.71 µM
Activity [8]: 120%
GI50 [9]: 1.14 µM
Activity [10]: 91%
Activity [11]: 100%
Activity [12]: 99%
GI50 [13]: 4.19 µM
GI50 [14]: 3.32 µM
Activity [15]: 90%
Activity [16]: 89%
Activity [18]: 78%
Activity [19]: 100%
Activity [20]: 69%
Activity [21]: 98%
Activity [22]: 65%
Activity [23]: 70%
Activity [24]: 81%
Activity [25]: 100%
Activity [26]: 117%
Activity [27]: 79%
Activity [28]: 86%
Activity [30]: 77%
Activity [31]: 108%
Activity [32]: 110%
Activity [33]: 110%
Activity [34]: 83%
GI50 [35]: 0.236 µM
Activity [36]: 103%
Activity [37]: 127%
Activity [38]: 96%
Activity [39]: 108%
Structure (SMILES): O=C1Nc2ncccc2/C1=C1/Nc2ncccc2C1=O
Activity [2]: 0.17%
GI50 [17]: 2.19 µM
GI50 [29]: 1.9 µM
